# Source: ChEMBL document CHEMBL5303300, “EUbOPEN Chemogenomics Library - Multiplex” (2023)
# “And” between values parts separate entries of the source, which are not always exact repeats. Equal values may be shown once.
# Test system: U2OS
# Assay: Multiplex assay against U2OS
# Format: toxicity, cell-based
# Conditions: human, number of replicates 2
# How it was run: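 Compound was added to live cells that had been stained at seeding with Hoechst33342, BioTracker Green Microtubule Cytoskeleton Dye, MitoTracker Red and Annexin V Alexa Fluor 680, and imaging followed on a CQ1 microscope at 37°C and 5% CO2. CellPathfinder machine-learning gating divided cells into Hoechst high-intensity objects or normal cells, normal cells into healthy, pyknosed or fragmented nuclei, and pyknosed cells into mitotic or apoptotic. Tubulin, mitochondrial-mass and membrane-permeability phenotypes are per cents of healthy-nucleus cells.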
# [1] = 12 h, 1 µM, compound concentration 1 uM
# [2] = 12 h, 10 µM, compound concentration 10 uM
# [3] = 24 h, 1 µM, compound concentration 1 uM
# [4] = 24 h, 10 µM, compound concentration 10 uM
# [5] = 48 h, 1 µM, compound concentration 1 uM
# [6] = 48 h, 10 µM, compound concentration 10 uM
structure (smiles),measurement,setting,value
COc1cccc(Cn2cc(C(=O)Nc3ccc(C)c(S(=O)(=O)N4CCOCC4)c3)c(-c3ccc(C)cc3)n2)c1,Population Apoptotic (%),[1],33% and 76%
same,Population Healthy Nuclei (%),[1],46% and 76%
same,Population Hoechst High Intensity Objects (%),[1],0%
same,Population Membrane Permeable-Phenotype (%),[1],7% and 0%
same,Population Mitochondria Different-Phenotype (%),[1],0% and 4%
same,Population Mitotic Cells (%),[1],66% and 23%
same,Population Normal (%),[1],100%
same,Population Pyknosed Nuclei (%),[1],21% and 13%
same,Population Tubulin-Different-Phenotype (%),[1],38% and 54%
same,Population Apoptotic (%),[2],71% and 52%
same,Population Healthy Nuclei (%),[2],45% and 79%
same,Population Hoechst High Intensity Objects (%),[2],0%
same,Population Membrane Permeable-Phenotype (%),[2],47% and 38%
same,Population Mitochondria Different-Phenotype (%),[2],11% and 9%
same,Population Mitotic Cells (%),[2],28% and 47%
same,Population Normal (%),[2],100%
same,Population Pyknosed Nuclei (%),[2],37% and 17%
same,Population Tubulin-Different-Phenotype (%),[2],88% and 90%
same,Population Apoptotic (%),[3],37% and 76%
same,Population Fragmented Nuclei (%),[3],24% and 8%
same,Population Healthy Nuclei (%),[3],48% and 78%
same,Population Hoechst High Intensity Objects (%),[3],0%
same,Population Mitochondria Different-Phenotype (%),[3],14% and 5%
same,Population Mitotic Cells (%),[3],62% and 23%
same,Population Normal (%),[3],100% and 99%
same,Population Pyknosed Nuclei (%),[3],27% and 13%
same,Population Tubulin-Different-Phenotype (%),[3],64% and 65%
same,Population Apoptotic (%),[4],60% and 72%
same,Population Fragmented Nuclei (%),[4],15% and 6%
same,Population Healthy Nuclei (%),[4],46% and 70%
same,Population Hoechst High Intensity Objects (%),[4],0%
same,Population Membrane Permeable-Phenotype (%),[4],44% and 47%
same,Population Mitotic Cells (%),[4],40% and 27%
same,Population Normal (%),[4],100%
same,Population Pyknosed Nuclei (%),[4],38% and 23%
same,Population Tubulin-Different-Phenotype (%),[4],94% and 90%
same,Population Apoptotic (%),[5],45% and 67%
same,Population Healthy Nuclei (%),[5],48% and 83%
same,Population Hoechst High Intensity Objects (%),[5],0%
same,Population Membrane Permeable-Phenotype (%),[5],10% and 3%
same,Population Mitochondria Different-Phenotype (%),[5],10% and 4%
same,Population Mitotic Cells (%),[5],54% and 32%
same,Population Normal (%),[5],100%
same,Population Pyknosed Nuclei (%),[5],26% and 12%
same,Population Tubulin-Different-Phenotype (%),[5],65% and 80%
same,Population Apoptotic (%),[6],73% and 70%
same,Population Fragmented Nuclei (%),[6],7% and 21%
same,Population Healthy Nuclei (%),[6],63% and 32%
same,Population Hoechst High Intensity Objects (%),[6],0%
same,Population Membrane Permeable-Phenotype (%),[6],56% and 33%
same,Population Mitochondria Different-Phenotype (%),[6],21% and 16%
same,Population Mitotic Cells (%),[6],26% and 29%
same,Population Normal (%),[6],99% and 100%
same,Population Pyknosed Nuclei (%),[6],28% and 45%
same,Population Tubulin-Different-Phenotype (%),[6],85% and 100%
CS(=O)(=O)c1ccc(C(=O)Nc2cccc(COc3ccc(Br)cc3CN3CCC[C@H](O)C3)c2)c(Cl)c1.O=CO,Population Healthy Nuclei (%),[1],84% and 83%
same,Population Hoechst High Intensity Objects (%),[1],0%
same,Population Pyknosed Nuclei (%),[1],15%
same,Population Apoptotic (%),[2],66% and 52%
same,Population Healthy Nuclei (%),[2],69% and 75%
same,Population Hoechst High Intensity Objects (%),[2],0%
same,Population Pyknosed Nuclei (%),[2],15% and 18%
same,Population Healthy Nuclei (%),[3],74% and 83%
same,Population Hoechst High Intensity Objects (%),[3],0%
same,Population Apoptotic (%),[4],90%
same,Population Healthy Nuclei (%),[4],65% and 70%
same,Population Hoechst High Intensity Objects (%),[4],0%
same,Population Apoptotic (%),[5],77% and 76%
same,Population Healthy Nuclei (%),[5],53% and 83%
same,Population Hoechst High Intensity Objects (%),[5],0%
same,Population Pyknosed Nuclei (%),[5],19%
same,Population Apoptotic (%),[6],93% and 86%
same,Population Healthy Nuclei (%),[6],43% and 57%
same,Population Hoechst High Intensity Objects (%),[6],0%
same,Population Pyknosed Nuclei (%),[6],34% and 29%
N=C(N)NCCC[C@H](NC(=O)COCC(c1ccccc1)c1ccccc1)C(=O)O.O=C(O)C(F)(F)F,Population Apoptotic (%),[1],100% and 45%
same,Population Healthy Nuclei (%),[1],40% and 87%
same,Population Hoechst High Intensity Objects (%),[1],0%
same,Population Membrane Permeable-Phenotype (%),[1],0% and 1%
same,Population Mitochondria Different-Phenotype (%),[1],0%
same,Population Normal (%),[1],100% and 99%
same,Population Pyknosed Nuclei (%),[1],13% and 9%
same,Population Tubulin-Different-Phenotype (%),[1],41% and 86%
same,Population Apoptotic (%),[2],50% and 58%
same,Population Fragmented Nuclei (%),[2],3%
same,Population Healthy Nuclei (%),[2],70% and 88%
same,Population Hoechst High Intensity Objects (%),[2],0%
same,Population Membrane Permeable-Phenotype (%),[2],4% and 1%
same,Population Mitochondria Different-Phenotype (%),[2],4% and 0%
same,Population Mitotic Cells (%),[2],50% and 41%
same,Population Normal (%),[2],100%
same,Population Tubulin-Different-Phenotype (%),[2],71% and 83%
same,Population Apoptotic (%),[3],40% and 51%
same,Population Healthy Nuclei (%),[3],55% and 88%
same,Population Hoechst High Intensity Objects (%),[3],0%
same,Population Membrane Permeable-Phenotype (%),[3],13% and 0%
same,Population Mitochondria Different-Phenotype (%),[3],0%
same,Population Mitotic Cells (%),[3],60% and 48%
same,Population Normal (%),[3],100%
same,Population Pyknosed Nuclei (%),[3],18% and 9%
same,Population Tubulin-Different-Phenotype (%),[3],73% and 87%
same,Population Apoptotic (%),[4],71% and 50%
same,Population Fragmented Nuclei (%),[4],7% and 2%
same,Population Healthy Nuclei (%),[4],73% and 88%
same,Population Hoechst High Intensity Objects (%),[4],0%
same,Population Membrane Permeable-Phenotype (%),[4],3% and 0%
same,Population Mitochondria Different-Phenotype (%),[4],3% and 0%
same,Population Mitotic Cells (%),[4],28% and 50%
same,Population Normal (%),[4],100%
same,Population Pyknosed Nuclei (%),[4],18% and 8%
same,Population Tubulin-Different-Phenotype (%),[4],67% and 85%
same,Population Apoptotic (%),[5],50% and 43%
same,Population Healthy Nuclei (%),[5],63% and 89%
same,Population Hoechst High Intensity Objects (%),[5],0%
same,Population Membrane Permeable-Phenotype (%),[5],11% and 0%
same,Population Mitochondria Different-Phenotype (%),[5],7% and 0%
same,Population Mitotic Cells (%),[5],50% and 56%
same,Population Normal (%),[5],100%
same,Population Pyknosed Nuclei (%),[5],14% and 6%
same,Population Tubulin-Different-Phenotype (%),[5],73% and 85%
same,Population Apoptotic (%),[6],35% and 55%
same,Population Fragmented Nuclei (%),[6],7% and 2%
same,Population Healthy Nuclei (%),[6],70% and 93%
same,Population Hoechst High Intensity Objects (%),[6],0%
same,Population Membrane Permeable-Phenotype (%),[6],2% and 1%
same,Population Mitochondria Different-Phenotype (%),[6],2% and 0%
same,Population Mitotic Cells (%),[6],64% and 44%
same,Population Normal (%),[6],100% and 99%
same,Population Tubulin-Different-Phenotype (%),[6],63% and 95%
NCC1CCC(CNc2nc(NCc3ccccc3OC(F)(F)F)ncc2[N+](=O)[O-])CC1 (centres undefined),Population Apoptotic (%),[1],50% and 43%
same,Population Fragmented Nuclei (%),[1],5% and 1%
same,Population Healthy Nuclei (%),[1],74% and 87%
same,Population Hoechst High Intensity Objects (%),[1],0%
same,Population Membrane Permeable-Phenotype (%),[1],7%
same,Population Mitochondria Different-Phenotype (%),[1],7% and 18%
same,Population Mitotic Cells (%),[1],50% and 56%
same,Population Normal (%),[1],100% and 99%
same,Population Pyknosed Nuclei (%),[1],19% and 11%
same,Population Tubulin-Different-Phenotype (%),[1],31% and 29%
same,Population Apoptotic (%),[2],68% and 67%
same,Population Fragmented Nuclei (%),[2],24% and 19%
same,Population Healthy Nuclei (%),[2],36% and 61%
same,Population Hoechst High Intensity Objects (%),[2],0%
same,Population Membrane Permeable-Phenotype (%),[2],53% and 34%
same,Population Mitochondria Different-Phenotype (%),[2],73% and 64%
same,Population Mitotic Cells (%),[2],31% and 32%
same,Population Normal (%),[2],100%
same,Population Pyknosed Nuclei (%),[2],39% and 19%
same,Population Tubulin-Different-Phenotype (%),[2],93% and 76%
same,Population Apoptotic (%),[3],60%
same,Population Fragmented Nuclei (%),[3],1% and 0%
same,Population Healthy Nuclei (%),[3],81% and 85%
same,Population Hoechst High Intensity Objects (%),[3],0%
same,Population Membrane Permeable-Phenotype (%),[3],4% and 5%
same,Population Mitochondria Different-Phenotype (%),[3],0% and 22%
same,Population Mitotic Cells (%),[3],40% and 39%
same,Population Normal (%),[3],100%
same,Population Pyknosed Nuclei (%),[3],16% and 13%
same,Population Tubulin-Different-Phenotype (%),[3],20% and 30%
same,Population Apoptotic (%),[4],100% and 80%
same,Population Fragmented Nuclei (%),[4],28% and 21%
same,Population Healthy Nuclei (%),[4],31% and 59%
same,Population Hoechst High Intensity Objects (%),[4],0%
same,Population Membrane Permeable-Phenotype (%),[4],63% and 43%
same,Population Mitochondria Different-Phenotype (%),[4],36% and 55%
same,Population Mitotic Cells (%),[4],0% and 19%
same,Population Normal (%),[4],100%
same,Population Pyknosed Nuclei (%),[4],40% and 19%
same,Population Tubulin-Different-Phenotype (%),[4],90% and 81%
same,Population Apoptotic (%),[5],76% and 78%
same,Population Fragmented Nuclei (%),[5],6% and 1%
same,Population Healthy Nuclei (%),[5],71% and 88%
same,Population Hoechst High Intensity Objects (%),[5],0%
same,Population Membrane Permeable-Phenotype (%),[5],7% and 2%
same,Population Mitochondria Different-Phenotype (%),[5],3% and 10%
same,Population Mitotic Cells (%),[5],23% and 21%
same,Population Normal (%),[5],100%
same,Population Pyknosed Nuclei (%),[5],21% and 9%
same,Population Tubulin-Different-Phenotype (%),[5],19% and 34%
same,Population Apoptotic (%),[6],100% and 91%
same,Population Fragmented Nuclei (%),[6],24% and 21%
same,Population Healthy Nuclei (%),[6],24% and 54%
same,Population Hoechst High Intensity Objects (%),[6],0%
same,Population Membrane Permeable-Phenotype (%),[6],100% and 72%
same,Population Mitochondria Different-Phenotype (%),[6],75% and 46%
same,Population Mitotic Cells (%),[6],0% and 8%
same,Population Normal (%),[6],100%
same,Population Pyknosed Nuclei (%),[6],51% and 23%
same,Population Tubulin-Different-Phenotype (%),[6],100% and 86%
